In experiment [1] the test system is Pseudomonas aeruginosa. The experiment is described as follows: Antimicrobial activity against nagZ gene-deficient Pseudomonas aeruginosa PAO1 harboring plasmid pUCP27 after 18 hrs by broth microdilution method. It is filed as functional. The conditions noted are these: PAO1, 18 h. In general terms: Broth dilution looks for growth in wells or tubes with falling amounts of substance.

Experiment [2] has as its system Pseudomonas aeruginosa. The experiment is described as follows: Antimicrobial activity against nagZ gene-deficient Pseudomonas aeruginosa PAO1 harboring wild type nagZ gene after 18 hrs by broth microdilution method. It is filed as functional. The conditions noted are these: PAO1, 18 h.
The target of experiment [3] is Beta-lactamase (Pseudomonas aeruginosa (strain ATCC 15692 / PAO1 / 1C / PRS 101 / LMG12228)) (UniProt P24735). The experiment in a line: Activity of beta-lactamase AmpC in Pseudomonas aeruginosa PAO1 harboring deltaampD::lox deltaampDh2::lox deltaampDh3::lox deltanagZ::Gm assessed as nitrocefin hydrolysis after 3 hrs by spectrophotometric analysis. A digest of the protocol: (§1)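 Strains grown in Mueller-Hinton broth at 37°C to OD600 ~0.5, then cultured 3 h at 37°C with 50 μg/ml cefoxitin (induced) or without. Crude sonic lysates assayed in triplicate at 37°C by continuous assay: nitrocefin (initial 100 μM) hydrolysis followed at 485 nm for 5 min. Specific activity expressed as nmol nitrocefin hydrolyzed/min/mg protein.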

For experiment [4] the target is unchanged. The experiment in a line: Activity of beta-lactamase AmpC in Pseudomonas aeruginosa PAO1 harboring deltaampD::lox deltaampDh2::lox deltaampDh3::lox assessed as nitrocefin hydrolysis after 3 hrs by spectrophotometric analysis. A digest of the protocol: as §1
Experiment [5] shares this target. The experiment is described as follows: Activity of beta-lactamase AmpC in Pseudomonas aeruginosa nagZ gene-deficient PAO1 assessed as nitrocefin hydrolysis after 3 hrs by spectrophotometric analysis. A digest of the protocol: as §1
Experiment [6] shares this target. The experiment is described as follows: Activity of beta-lactamase AmpC in Pseudomonas aeruginosa PAO1 assessed as nitrocefin hydrolysis after 3 hrs by spectrophotometric analysis. An outline of the steps: as §1
In experiment [7] the test system is Pseudomonas aeruginosa. The experiment in a line: Antimicrobial activity against Pseudomonas aeruginosa PAO1 harboring deltaampD::lox deltaampDh2::lox deltaampDh3::lox after 18 hrs by broth microdilution method. It is filed as functional. The note with it: PAO1, 18 h. A digest of the protocol:
(§2)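 CLSI broth microdilution in cation-adjusted Mueller-Hinton medium with serial β-lactam dilutions. Each well holds 200 μl broth inoculated with ~10⁴ cells from starter cultures at OD600 ~0.5. Plates shaken at 37°C for 18 h. The MIC is read as the lowest antibiotic concentration showing no growth. Triplicate determinations.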

The test system of experiment [8] is Pseudomonas aeruginosa. The experiment in a line: Antimicrobial activity against nagZ gene-deficient Pseudomonas aeruginosa PAO1 after 18 hrs by broth microdilution method. It is filed as functional. The note with it: PAO1, 18 h. An outline of the steps:
as §2

Experiment [9] relates to Pseudomonas aeruginosa. The experiment is described as follows: Antimicrobial activity against Pseudomonas aeruginosa PAO1 harboring deltaampD::lox deltaampDh2::lox delta ampDh3::lox after 18 hrs by broth microdilution method. It is filed as functional. The conditions noted are these: PAO1, 18 h. An outline of the steps: as §2
For experiment [10], the system named is Pseudomonas aeruginosa. The experiment is described as follows: Antimicrobial activity against Pseudomonas aeruginosa PAO1 after 18 hrs by broth microdilution method. It is filed as functional. The note with it: PAO1, 18 h. An outline of the steps: as §2
Experiment [11] has as its system Pseudomonas aeruginosa. The experiment is described as follows: Ratio of MIC for Pseudomonas aeruginosa PAO1 harboring deltaampD::lox deltaampDh2::lox deltaampDh3::lox deltanagZ::Gm in presence of beta-lactamase inhibitor Tazobactam to MIC for nagZ gene-deficient Pseudomonas aeruginosa PAO1 in presence of beta-lactamase inhibitor Tazobactam. It is filed as functional.

Experiment [12] deals with Pseudomonas aeruginosa. The experiment in a line: Antimicrobial activity against Pseudomonas aeruginosa PAO1 harboring deltaampD::lox deltaampDh2::lox deltaampDh3::lox deltanagZ::Gm after 18 hrs by Etest in presence of beta-lactamase inhibitor Tazobactam. It is filed as functional. The conditions noted are these: PAO1, 18 h.
In experiment [13] the test system is Pseudomonas aeruginosa. The experiment in a line: Antimicrobial activity against Pseudomonas aeruginosa PAO1 harboring deltaampD::lox deltaampDh2::lox deltaampDh3::lox deltanagZ::Gm after 18 hrs by Etest. It is filed as functional. The conditions noted are these: PAO1, 18 h. An outline of the steps:
(§3)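 Etest strips on Mueller-Hinton agar plates, run per the manufacturer's recommendations; MICs determined in triplicate.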

For experiment [14], the system named is Pseudomonas aeruginosa. The experiment in a line: Antimicrobial activity against nagZ gene-deficient Pseudomonas aeruginosa PAO1 after 18 hrs by Etest in presence of beta-lactamase inhibitor Tazobactam. It is filed as functional. The note with it: PAO1, 18 h. A digest of the protocol:
(§4)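 Strains are P. aeruginosa PAO1 and its insertional nagZ-inactivated derivative. MICs were read from Etest strips on Mueller-Hinton agar, following the manufacturer's recommendations. Each determination was done in triplicate.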

For experiment [15], the system named is Pseudomonas aeruginosa. The experiment in a line: Antimicrobial activity against nagZ gene-deficient Pseudomonas aeruginosa PAO1 after 18 hrs by Etest. It is filed as functional. The conditions noted are these: PAO1, 18 h. A digest of the protocol:
as §4

Experiment [16] deals with Pseudomonas aeruginosa. The experiment is described as follows: Antimicrobial activity against Pseudomonas aeruginosa PAO1 harboring deltaampD::lox deltaampDh2::lox delta ampDh3::lox after 18 hrs by Etest in presence of beta-lactamase inhibitor Tazobactam. The note with it: PAO1, 18 h. It is filed as functional.
In experiment [17] the test system is Pseudomonas aeruginosa. The experiment is described as follows: Antimicrobial activity against Pseudomonas aeruginosa PAO1 harboring deltaampD::lox deltaampDh2::lox delta ampDh3::lox after 18 hrs by Etest. It is filed as functional. The note with it: PAO1, 18 h. An outline of the steps: as §3
In experiment [18] the test system is Pseudomonas aeruginosa. The experiment in a line: Antimicrobial activity against Pseudomonas aeruginosa PAO1 after 18 hrs by Etest in presence of beta-lactamase inhibitor Tazobactam. It is filed as functional. The conditions noted are these: PAO1, 18 h. An outline of the steps:
as §4

Experiment [19] deals with Pseudomonas aeruginosa. The experiment is described as follows: Antimicrobial activity against Pseudomonas aeruginosa PAO1 after 18 hrs by Etest. It is filed as functional. The conditions noted are these: PAO1, 18 h. An outline of the steps: as §4
Experiment [20] deals with Pseudomonas aeruginosa. The experiment in a line: Ratio of MIC for Pseudomonas aeruginosa PAO1 harboring deltaampD::lox deltaampDh2::lox deltaampDh3::lox to MIC for Pseudomonas aeruginosa PAO1 harboring deltaampD::lox deltaampDh2::lox deltaampDh3::lox deltanagZ::Gm.

Values after ≈ are worked out from the molar mass of the structure shown. Some results are limits rather than exact numbers.

Chain of Beta-lactamase (Pseudomonas aeruginosa (strain ATCC 15692 / PAO1 / 1C / PRS 101 / LMG12228)) (P24735 27-397 limits assumed): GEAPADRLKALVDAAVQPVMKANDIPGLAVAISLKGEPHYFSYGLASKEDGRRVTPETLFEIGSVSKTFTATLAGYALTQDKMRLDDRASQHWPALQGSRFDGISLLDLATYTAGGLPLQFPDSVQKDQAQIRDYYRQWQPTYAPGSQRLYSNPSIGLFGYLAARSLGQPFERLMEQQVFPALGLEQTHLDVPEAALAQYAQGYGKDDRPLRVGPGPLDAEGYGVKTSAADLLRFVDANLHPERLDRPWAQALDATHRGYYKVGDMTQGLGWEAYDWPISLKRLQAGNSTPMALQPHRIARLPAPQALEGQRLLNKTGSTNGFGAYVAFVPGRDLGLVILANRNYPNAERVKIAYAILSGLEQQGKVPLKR

On to `CO[C@@]1(NC(=O)Cc2cccs2)C(=O)N2C(C(=O)O)=C(COC(N)=O)CS[C@@H]21` [CEFOXITIN], for which the MIC (as a rule, the lowest concentration found to suppress growth) against Pseudomonas aeruginosa [1] is 600 µg/mL (≈ 1400 µM); in the experiment with Pseudomonas aeruginosa [2] it was 1200 µg/mL (≈ 2810 µM); with Pseudomonas aeruginosa [7], 3200 µg/mL (≈ 7490 µM); against Pseudomonas aeruginosa [8], 800 µg/mL (≈ 1870 µM); against Pseudomonas aeruginosa [9] it was 3200 µg/mL (≈ 7490 µM); against Pseudomonas aeruginosa [10] it was 1600 µg/mL (≈ 3740 µM). The Activity in [3] was 1020 nmol; in experiment [4] it was 3940 nmol; in experiment [5], 95 nmol; in experiment [6] it was 230 nmol.
Regarding `CCN1CCN(C(=O)N[C@@H](C(=O)N[C@@H]2C(=O)N3[C@@H]2SC(C)(C)[C@@H]3C(=O)O)c2ccccc2)C(=O)C1=O` [PIPERACILLIN], in the experiment on Pseudomonas aeruginosa [11], the Ratio is 10. Besides, the MIC in the experiment with Pseudomonas aeruginosa [12] is 16 µg/mL; against Pseudomonas aeruginosa [13], 24 µg/mL (≈ 46.4 µM); in the experiment on Pseudomonas aeruginosa [14], 1.5 µg/mL; against Pseudomonas aeruginosa [15] it was 1 µg/mL (≈ 1.93 µM); in the experiment on Pseudomonas aeruginosa [16] it was not below 256 µg/mL; with Pseudomonas aeruginosa [17] it was more than 256 µg/mL. For the same molecule, the MIC was found to be 1 µg/mL in the experiment on Pseudomonas aeruginosa [18] and 1 µg/mL (≈ 1.93 µM) in the experiment on Pseudomonas aeruginosa [19].
For the molecule `CO/N=C(\C(=O)N[C@@H]1C(=O)N2C(C(=O)[O-])=C(C[N+]3(C)CCCC3)CS[C@H]12)c1csc(N)n1`, the MIC in the experiment with Pseudomonas aeruginosa [13] amounted to 3 µg/mL (≈ 6.24 µM); against Pseudomonas aeruginosa [15], 0.38 µg/mL (≈ 0.791 µM); against Pseudomonas aeruginosa [17], 12 µg/mL (≈ 25 µM); in the experiment on Pseudomonas aeruginosa [19], 0.5 µg/mL (≈ 1.04 µM). For the same molecule, the Ratio in the experiment on Pseudomonas aeruginosa [20] is given as 4.
